Compounds with a hit are over-represented: about 2.8% of the library has one in this group of screens.
EP2 modulator = modulates human prostaglandin E2 receptor EP2 signaling; EP2-expressing cells, cAMP HTRF FRET, PGE2 co-stimulation; AID 940; induction, % at 25 µM; 260,000 tested, 0.83% active; P43116;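 active = compounds whose cAMP rise, as percent of the full-agonist control response, exceeds 60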;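 also: rat C6 glioma line stably carrying human EP2 under a CMV promoter; the protocol text gives 20 µM as final concentration; 100% = response of wells given 1 µM PGE2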
Target sequence (P43116 whole entry, looked up): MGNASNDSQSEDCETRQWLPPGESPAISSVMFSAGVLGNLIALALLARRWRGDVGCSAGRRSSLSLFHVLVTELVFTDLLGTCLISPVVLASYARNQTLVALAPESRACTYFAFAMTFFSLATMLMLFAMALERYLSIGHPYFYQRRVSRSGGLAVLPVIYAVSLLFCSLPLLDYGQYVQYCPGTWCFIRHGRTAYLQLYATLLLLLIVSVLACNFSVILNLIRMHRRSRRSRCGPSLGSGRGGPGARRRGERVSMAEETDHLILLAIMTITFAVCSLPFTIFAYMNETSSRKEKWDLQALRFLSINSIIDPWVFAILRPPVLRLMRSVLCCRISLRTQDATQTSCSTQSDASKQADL
NPY-Y1 antag = NPY-Y1 (human) receptor antagonism; P25929; HEK293-CNG Y1 cells, membrane potential fluorescence; NPY at EC95, then isoproterenol; inhibition, % at 3.6 µM; 200,000 tested, 1% active; AID 1040;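 active = inhibition above the campaign mean inhibition of all tested compounds plus 3 SD, cut at about 20% in these data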;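 also: 0% = DMSO wells given NPY plus isoproterenol and 100% = isoproterenol alone without NPY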
Target sequence (P25929 whole entry, looked up): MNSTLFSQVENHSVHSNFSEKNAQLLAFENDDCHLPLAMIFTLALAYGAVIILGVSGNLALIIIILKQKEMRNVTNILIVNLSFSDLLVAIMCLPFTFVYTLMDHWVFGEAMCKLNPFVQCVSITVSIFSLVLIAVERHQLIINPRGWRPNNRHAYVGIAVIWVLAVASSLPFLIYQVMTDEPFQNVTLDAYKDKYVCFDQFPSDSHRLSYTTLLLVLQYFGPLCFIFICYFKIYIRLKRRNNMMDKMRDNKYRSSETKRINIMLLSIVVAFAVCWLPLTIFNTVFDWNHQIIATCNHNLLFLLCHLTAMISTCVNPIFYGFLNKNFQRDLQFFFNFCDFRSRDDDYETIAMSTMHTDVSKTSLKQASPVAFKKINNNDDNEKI
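Test system: HEK293 cells co-expressing NPY Y1 receptor and cyclic-nucleotide gated channel; Also added: NPY (25 nM), isoproterenol (1 µM), Ro 20-1724 (25 µM); Compound dosing: one concentration, 3.6 µM, in 0.4% DMSO; Timing: dye 3 h, compound 60 min room temperature, stimulation 45 min; Technique: Membrane-potential fluorescent dye readout.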
NPY Y2 blocker = antagonists of human neuropeptide Y receptor Y2 | P49146 | NPY-Y2 expressing cells, antagonist mode | inhibition, % at 2.7 µM | 140,000 tested, 0.99% active | AID 793;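 also: 0% = vehicle with agonist challenge and 100% = reference antagonist with challenge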
NPY2 pot ag = potentiates or activates human NPY-Y2 receptor; activation, % at 3.6 µM; AID 1359; P49146; 220,000 tested, 0.45% active; cells expressing NPY-Y2, potentiator/agonist read-out; in the data active = activation above about 27%;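 also: cells stimulated with NPY near EC25 plus isoproterenol at EC100; 0% = vehicle plus submaximal agonist and 100% = vehicle plus saturating agonist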
PGE2 EP2 inh = inhibitors of human EP2 prostaglandin E2 receptor; C6 glioma cells expressing human EP2, cAMP TR-FRET; cells stimulated with saturating PGE2; inhibition, % at 25 µM; 260,000 tested, 0.52% active; P43116;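 active = percent inhibition above 40 after rounding to a whole number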;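 also: rat C6 glioma host cells with rolipram phosphodiesterase inhibitor present; the protocol text gives 20 µM as final concentration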
NPY-Y1 PAM-ag = human NPY-Y1 potentiation or agonism, primary screen; 220,000 tested, 0.37% active; AID 1304; activation, % at 3.6 µM; NPY-Y1 expressing cells, potentiator/agonist activation; in the data active = activation above about 33%, passing the limit was not always enough;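 also: cells stimulated with NPY at EC10 then isoproterenol at EC100; 0% = low agonist plus stimulus and 100% = saturating agonist plus stimulus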
NPY-Y1 ant conf = confirmation of human neuropeptide Y receptor Y1 antagonists. 1,200 tested, 21% active. HEK293-CNG NPY-Y1, membrane potential fluorescence, cAMP; NPY challenge against isoproterenol-raised cAMP. AID 1254. inhibition, % at 3.6 µM. shares compounds with NPY-Y1 antag; in the data active = inhibition above about 20%;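 also: 0% = vehicle with agonist plus stimulus and 100% = stimulus alone without agonist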
NPY-Y2 antag ct = human NPY-Y2 antagonism in NPY-Y1 counter-screen; shares compounds with NPY-Y1 antag; HEK293 NPY-Y2 CNG membrane potential fluorescence; cells given NPY, then isoproterenol; inhibition, % at 3.6 µM; 1,200 tested, 28% active; AID 1255;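 also: 0% = DMSO with agonist challenge and 100% = reference antagonist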
* hit, by the source's call; . = not tested or not shown; ! = a repeat was not active. Rule as the data show it, unless noted: active = inhibition above about 17%; inactive = the rest.

SMILES | EP2 modulator | NPY-Y1 antag | NPY Y2 blocker | NPY2 pot ag | PGE2 EP2 inh | NPY-Y1 PAM-ag | NPY-Y1 ant conf | NPY-Y2 antag ct
O=C(NC1CCN(Cc2ccccc2)CC1)c1cc2ccccc2oc1=O | -27.4 | . | . | . | 14.3 | . | . | .
CCCCn1c(SCC(=O)NC(C)CC)nc2ccc(N3CCOCC3)cc2c1=O (configuration not stated) | 0.6 | 23.3* | 1.8 | 8.5 | . | 4.9 | -1.1 | 2.7
Nc1c2c(nc3ccccc13)CCCC2 | 8.2 | -5.3 | 3.1 | 8.3 | 11.8 | -24.1 | . | .
Cc1cc(-c2cn[nH]c2C2CCCN(CC(=O)Nc3nccs3)C2)on1 (configuration not stated) | 23.9 | . | . | . | . | . | . | .
CC(C)CCNc1nc(-c2ccco2)c2c(c1C#N)CCCC2 | 34.6 | 22.2* | 4.7 | -22.7 | 19.4 | -33.6 | 1.3 | 5.3
COc1ccc(OC)c(C(c2nnnn2C2CCCC2)N2CCN(c3ccccc3F)CC2)c1 (configuration not stated) | 65.8*! | 21.9* | 12.9 | -19.3 | 4.8 | 5.9 | 6.5 | 7.9
COC(=O)CCCCCN1C(=O)/C(=C/c2ccc(OC)cc2)SC1=S | -16.5 | . | . | . | 12.7 | . | . | .
COc1ccccc1NC(=O)COC(=O)/C=C/c1ccc2c(c1)OCO2 | -60.7 | 26.8* | . | -48.8 | 2.7 | -29.1 | 11.2 | 7.1
O=C(NCc1ccc2c(c1)OCO2)[C@@H]1C=CCN1C(=O)c1ccc(F)cc1 | -16.0 | . | . | . | . | . | . | .
COc1ccc(CCN2C(=O)C(O)=C(C(=O)c3ccco3)C2c2cccs2)cc1OC (configuration not stated) | 37.0 | 22.6* | 5.5 | -16.5 | 18.7 | -26.8 | 7.3 | 6.7
CN1\C(=C/C=C/C=C/C=[N+](C)C)C(C)(C)c2ccccc21 | -63.4 | 150.8* | . | -8.3 | 32.6 | 3.5 | 194.6* | 144.7*
O=C(NCCN1CCNCC1)c1c(O)c2cccc3c2n(c1=O)CCC3 | -103.5 | . | . | . | 8.5 | . | . | .
Cc1nn(S(=O)(=O)c2ccccc2)c(C)c1Sc1ccc([N+](=O)[O-])cc1 | 31.1 | 24.2* | 7.2 | 7.0 | 12.7 | -3.7 | 5.7 | 3.9
CCN(CC)CCn1c(=N)n(CC(O)COc2cccc(C)c2)c2ccccc21 (configuration not stated) | -30.6 | 55.5* | . | -28.3 | 10.5 | -47.7 | 43.6* | 41.5*
CCOc1ccc(NC(=O)c2sc(NC(=O)c3ccc4c(c3)OCO4)c(C(=O)OC)c2C)cc1 | -42.5 | . | . | . | 13.6 | . | . | .
O=C(c1ccccn1)N1N=C2/C(=C/c3ccccc3)CCCC2C1c1ccccc1 (configuration not stated) | 53.4 | 1.1 | 4.7 | 8.4 | 10.2 | 5.3 | . | .
O=C1c2ccccc2N2C(=O)c3ccccc3C2N1O (configuration not stated) | 15.6 | -1.4 | 0.2 | -3.6 | 13.2 | 3.1 | . | .
CC(=O)N1CCN(c2nc(CC(C)C)c3c(c2C#N)CCC3)CC1 | 23.6 | 3.7 | 2.4 | -25.1 | . | 6.6 | . | .
COc1ccc(NC(=O)CSc2nc3ccc(Cl)cc3[nH]2)cc1 | -92.7 | . | . | . | 11.4 | . | . | .
O=c1[nH]nc(CNc2ccc(Cl)cc2Cl)c2ccccc12 | 7.0 | 24.5* | . | -13.2 | 11.7 | -35.4 | 16.4 | 25.4*
CNc1ccc(/C=C(\CCC(=O)O)c2nc3ccccc3s2)cc1[N+](=O)[O-] | -1.8 | 25.5* | 15.1 | -23.6 | 5.3 | -78.9 | 38.8* | 51.8*
CON(C)C(=O)Cn1ncc2cccn2c1=O | -36.4 | . | . | . | 6.3 | . | . | .
CCOC(=O)c1cc(NC(=O)COC(=O)c2ccccn2)ccc1Cl | -32.9 | . | . | . | 3.5 | . | . | .
O=C(C1c2ccccc2C(=O)N2CCc3ccccc3C12)N1CCN(Cc2ccccc2)CC1 (configuration not stated) | 23.5 | 22.0* | 10.2 | -0.8 | 9.4 | 6.2 | 5.8 | 2.6
O=c1c2c(-c3cccs3)csc2ncn1-c1ccc(Br)cc1 | 22.2 | 0.3 | 5.3 | -32.6 | 3.9 | 1.0 | . | .
SMILES | EP2 modulator | NPY-Y1 antag | NPY Y2 blocker | NPY2 pot ag | PGE2 EP2 inh | NPY-Y1 PAM-ag | NPY-Y1 ant conf | NPY-Y2 antag ct
Cc1cc(-c2ccccc2)nc(Oc2cccc(C(F)(F)F)c2)c1S(C)(=O)=O | 45.5 | 28.9* | 5.6 | -17.2 | 11.4 | -24.8 | 6.2 | 2.5
Cc1ccc(-c2nnc(SCC(=O)N(C(C)C)C(C)C)o2)cc1 | 7.8 | . | . | . | 13.2 | . | . | .
COc1ccc(NC(=O)CSc2nnc(Cc3ccccc3)n2-c2ccc(OC)cc2)cc1 | 31.4 | . | . | . | 8.2 | . | . | .
Cc1sc2ncn(Cc3ccccc3)c(=O)c2c1C | 5.4 | . | . | . | 11.2 | . | . | .
CCCCCC(=O)Nc1ccccc1N1CCN(c2ccccc2)CC1 | 25.6 | 21.8* | 5.4 | -15.8 | 7.8 | -49.2 | 6.0 | 15.0
CC(C)CCn1c(Oc2ccccc2Cl)nc2c1c(=O)n(C)c(=O)n2C | 42.6 | 35.7* | 16.6 | -25.8 | 17.3 | -51.9 | 7.0 | 7.7
Cc1ccc(CNC(=O)c2cc(C)nn2-c2ccccc2)cc1 | 2.8 | . | . | -5.4 | 10.5 | 6.1 | . | .
Clc1ccccc1C1=Nn2c(nnc2-c2ccco2)SC1 | 47.5 | . | . | 5.5 | 12.4 | -3.4 | . | .
CCC(Oc1ccc2ccccc2c1)C(=O)O (configuration not stated) | 9.9 | 21.4* | 12.0 | -30.7 | 8.1 | -0.7 | 6.7 | 7.0
COc1cccc(OCc2nc3ncc(Br)cc3[nH]2)c1 | -34.7 | 23.9* | 3.6 | -23.3 | 3.6 | -50.3 | 3.9 | 14.8
COc1ccc(-n2nc3c(c2NC(=O)c2c(-c4ccccc4Cl)noc2C)CS(=O)(=O)C3)cc1 | 3.4 | 37.7* | 10.7 | 1.6 | . | 6.1 | 8.8 | 11.2
CCN(C(=O)Cn1nc(C(=O)O)c2ccccc2c1=O)C1CCCCC1 | 2.8 | 2.4 | . | 3.9 | 5.8 | -9.1 | . | .
COc1cc(C)c(C)cc1S(=O)(=O)N1CCN(Cc2ccc3c(c2)OCO3)CC1 | 3.3 | 24.1* | 10.6 | -22.8 | 11.9 | -43.2 | 12.9 | 11.3
CCOc1cc(N2CCOCC2)c(OCC)cc1NC(=O)CN1C(=O)NC2(CCc3ccccc32)C1=O (configuration not stated) | -2.3 | -1.5 | 5.6 | 3.3 | 8.7 | 5.3 | . | .
N#CC(/C(=N/S(=O)(=O)c1cccs1)c1ccccc1)c1nc2ccccc2[nH]1 (configuration not stated) | 12.6 | 22.6* | 2.2 | -23.4 | . | -15.5 | 21.0* | 25.6*
CCc1ccc(OCc2nnc(SC(C)C(=O)O)n2C)cc1 (configuration not stated) | 7.3 | . | . | . | 15.0 | . | . | .
O=C(NCc1nc(-c2ccccc2)no1)c1ccc2c(c1)OCO2 | -38.3 | 22.1* | 6.2 | -3.1 | 2.7 | -34.4 | 13.3 | 10.4
